Data: ChEMBL document CHEMBL1132468, “5-(Tryptophyl)amino-1,3-dioxoperhydropyrido[1,2-c]pyrimidine-based potent and selective CCK(1) receptor antagonists: structural modifications at the tryptophan domain” (J Med Chem, 1999)
Residues, ends and D or L forms follow the SMILES beside them.

How the values were obtained:
Rattus norvegicus [1] = experiment: Compound (CCK1 antagonist) was administered orally for the effect of increase in plasma amylase activity induced by caerulein in rat.; type: functional
How it was run: (§1)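 Caerulein pancreatitis in fasted (24 h) male Wistar rats (190–210 g): four hourly sc injections of 10 µg/kg. Antagonist dosed orally (0.25 mL/100 g; 0.1 or 1 mg/kg) 60 min before the first caerulein injection. Plasma drawn 3 h after the final injection. Amylase and lipase activities read with commercial kits, in IU/mL. Comparisons by ANOVA plus Scheffé's test against caerulein.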

Rattus norvegicus [2] = experiment: Compound (CCK1 antagonist) was administered orally for the effect of increase in plasma lipase activity induced by caerulein in rat; type: functional; how it was run: as §1
Rattus norvegicus [3] = experiment: Compound (CCK1 antagonist) was administered intraperitoneally for the effect of increase in plasma amylase activity induced by caerulein in rat; type: functional
How it was run: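 Male Wistar rats (190–210 g), fasted 24 h, given four sc caerulein injections (10 µg/kg) at hourly intervals. Antagonist given ip (0.25 mL/100 g; 0.1 or 1 mg/kg) 30 min before the first caerulein dose. Blood taken 3 h after the last injection. Plasma amylase and lipase measured by commercial kits, in IU/mL. Statistics by ANOVA with Scheffé's test against caerulein alone.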

Rattus norvegicus [4] = experiment: Compound (CCK1 antagonist) was administered intraperitoneally for the effect of increase in plasma lipase activity induced by caerulein in rat

CSCC[C@H](NC(=O)[C@H](Cc1c[nH]c2ccccc12)NC(=O)CNC(=O)[C@@H](NC(=O)[C@H](Cc1ccc(OS(=O)(=O)O)cc1)NC(=O)[C@H](CC(=O)O)NC(=O)[C@H](CCC(N)=O)NC(=O)[C@@H]1CCC(=O)N1)[C@@H](C)O)C(=O)N[C@@H](CC(=O)O)C(=O)N[C@@H](Cc1ccccc1)C(N)=O [CAERULIN] (HELM PEPTIDE1{[Glp].Q.D.[O=C([C@H](Cc1ccc(OS(=O)(=O)O)cc1)N[*:1])[*:2]].T.G.W.M.D.F.[am]}$$$$V2.0)
Increase in plasma amylase (Rattus norvegicus [1]): 39293 IU ml-1 | Increase in plasma lipase (Rattus norvegicus [2]): 2801 IU ml-1 | Increase in plasma amylase (Rattus norvegicus [3]): 52101 IU ml-1 | Increase in plasma lipase (Rattus norvegicus [4]): 3100 IU ml-1
